The values that follow come from ChEMBL document CHEMBL1817572, “New, potent, selective, and short-acting peptidic V1a receptor agonists” (J Med Chem, 2011).

Experiment [1] concerns the target T1, Vasopressin V1a receptor (Homo sapiens, UniProt P37288). Nature of the experiment: Partial agonist activity at recombinant human vasopressin V1a receptor expressed in HEK293 cells by luciferase reporter gene assay. The experiment is classed as functional, cell-based. The procedure, abridged: (§1)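 Same luciferase reporter systems (OT in stable CHO-K1, V1b in stable Flp-In-293, each with transient NFAT-luciferase; V1a in HEK293 with NFAT-luciferase, V2 in HEK293 with CRE-luciferase). Peptides added for 5 h at 37 °C two days post-transfection, luminescence read. Partial agonism means efficacy <70%.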
Target sequence in this assay (P37288 whole entry, looked up): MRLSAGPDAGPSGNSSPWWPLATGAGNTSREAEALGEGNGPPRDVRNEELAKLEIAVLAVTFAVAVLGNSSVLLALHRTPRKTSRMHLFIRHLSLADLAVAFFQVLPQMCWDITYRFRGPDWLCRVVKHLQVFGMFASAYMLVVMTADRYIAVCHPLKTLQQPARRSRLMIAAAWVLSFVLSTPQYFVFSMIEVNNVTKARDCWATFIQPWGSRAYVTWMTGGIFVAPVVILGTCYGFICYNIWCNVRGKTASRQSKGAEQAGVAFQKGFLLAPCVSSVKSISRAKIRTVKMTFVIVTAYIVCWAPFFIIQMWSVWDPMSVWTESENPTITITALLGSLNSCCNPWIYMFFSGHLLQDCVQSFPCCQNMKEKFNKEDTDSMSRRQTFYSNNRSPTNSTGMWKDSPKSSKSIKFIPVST

For experiment [2], the target named is Vasopressin V1a/V2 (Homo sapiens) (UniProt P30518+P37288). The experiment is described as follows: Selectivity ratio of EC50 for human vasopressin V2 receptor to EC50 for human vasopressin V1a receptor.
The target in a further experiment is T2, Vasopressin V1b receptor (Homo sapiens, UniProt P47901).
T2 sequence (P47901 whole entry): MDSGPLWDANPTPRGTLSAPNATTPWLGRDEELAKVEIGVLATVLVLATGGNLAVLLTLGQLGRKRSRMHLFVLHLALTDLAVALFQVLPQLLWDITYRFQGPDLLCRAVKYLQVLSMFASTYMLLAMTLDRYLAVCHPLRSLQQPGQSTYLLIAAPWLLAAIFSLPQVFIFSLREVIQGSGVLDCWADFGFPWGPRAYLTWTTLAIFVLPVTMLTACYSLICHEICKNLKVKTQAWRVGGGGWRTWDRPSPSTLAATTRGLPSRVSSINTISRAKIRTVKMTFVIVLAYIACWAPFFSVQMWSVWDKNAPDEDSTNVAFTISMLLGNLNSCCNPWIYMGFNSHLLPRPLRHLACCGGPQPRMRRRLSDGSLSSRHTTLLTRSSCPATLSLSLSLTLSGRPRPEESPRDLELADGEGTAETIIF
Nature of the experiment: Agonist activity at recombinant human vasopressin V1b receptor expressed in Flp-In-293 cells by luciferase reporter gene assay. The experiment is classed as functional, cell-based. Conditions: read-out: EC50. In a few lines: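 Reporter gene assays in HEK293 cells transiently cotransfected with V1a (human or rat) or human V2 receptor vector plus NFAT-luciferase (V1a) or CRE-luciferase (V2) reporter; V1b in Flp-In-293 stably expressing receptor, OT in CHO-K1 stably expressing receptor, both transiently transfected with NFAT-luciferase. Two days post-transfection, peptides added for 5 h at 37 °C, lysis with luciferin, luminescence read.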
(Reporter assays use an easily measured gene product as a stand-in for the process of interest.)

The target of experiment [3] is T1, Vasopressin V1a receptor. The experiment is described as follows: Agonist activity at recombinant human vasopressin V1a receptor expressed in HEK293 cells by luciferase reporter gene assay. The experiment is classed as functional, cell-based. As to conditions: read-out: EC50.
Target sequence in this assay (P37288 whole entry): as the sequence (P37288 whole entry, looked up) above
For experiment [4], the species on record is Homo sapiens. Nature of the experiment: Selectivity ratio of EC50 for human vasopressin V1b receptor to EC50 for human vasopressin V1a receptor.
For experiment [5], the system named is Rattus norvegicus. The experiment is described as follows: Vasoconstriction in Wistar rat assessed as assessed as decay in vasopressive duration of action at 0.2 nmol/kg, iv bolus measured over 10 sec interval. The experiment is classed as functional.
The species named for experiment [6] is Homo sapiens. Nature of the experiment: Selectivity ratio of EC50 for human oxytocin receptor to EC50 for human vasopressin V1a receptor.
Another experiment addresses T3, Oxytocin receptor (Homo sapiens, UniProt P30559).
T3 sequence (P30559 whole entry): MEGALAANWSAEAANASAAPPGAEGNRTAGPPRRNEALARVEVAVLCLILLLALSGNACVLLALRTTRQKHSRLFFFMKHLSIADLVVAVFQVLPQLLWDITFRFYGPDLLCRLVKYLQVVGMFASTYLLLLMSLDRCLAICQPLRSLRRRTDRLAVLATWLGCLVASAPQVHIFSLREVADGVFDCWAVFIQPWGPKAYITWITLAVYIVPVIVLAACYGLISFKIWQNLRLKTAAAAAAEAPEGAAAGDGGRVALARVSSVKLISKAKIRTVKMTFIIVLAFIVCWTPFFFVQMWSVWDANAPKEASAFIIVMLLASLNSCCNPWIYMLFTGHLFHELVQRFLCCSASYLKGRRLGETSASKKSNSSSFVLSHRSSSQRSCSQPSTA
Nature of the experiment: Agonist activity at human OT receptor expressed in CHO-K1 cells by luciferase reporter gene assay. The experiment is classed as functional, cell-based.

The target in experiment [7] is T4, Vasopressin V2 receptor (Homo sapiens, UniProt P30518). Nature of the experiment: Agonist activity at recombinant human vasopressin V2 receptor expressed in HEK293 cells by luciferase reporter gene assay. The experiment is classed as functional, cell-based. Conditions: read-out: EC50.
Experiment [8] has as its target T4, Vasopressin V2 receptor. Nature of the experiment: Partial agonist activity at recombinant human vasopressin V2 receptor expressed in HEK293 cells by luciferase reporter gene assay. The experiment is classed as functional, cell-based. In a few lines: as §1
In experiment [9] the target is Vasopressin V1a receptor (Rattus norvegicus, UniProt P30560). Nature of the experiment: Agonist activity at recombinant rat vasopressin V1a receptor expressed in HEK293 cells by luciferase reporter gene assay. The experiment is classed as functional, cell-based. As to conditions: read-out: EC50.
The target of experiment [10] is T5, Vasopressin V1b receptor (Homo sapiens) (UniProt P47901).
T5 sequence (whole entry): T2 sequence (P47901 whole entry)
Nature of the experiment: Partial agonist activity at recombinant human vasopressin V1b receptor expressed in Flp-In-293 cells by luciferase reporter gene assay. The experiment is classed as functional, cell-based. The procedure, abridged:
as §1

Experiment [11] relates to Rattus norvegicus. Nature of the experiment: Vasoconstriction in Wistar rat assessed as assessed as decay in vasopressive duration of action at 0.6 nmol/kg, iv bolus measured over 10 sec interval. The experiment is classed as functional. The procedure, abridged: (§2)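 Fasted male Wistar rats (206–340 g) under isoflurane, then thiobutabarbital 150 mg/kg ip, ventilated, 37–38 °C, with carotid pressure and jugular dosing. Dibenamine 1.8 mg/rat iv pretreatment. Sequence: iv boluses (0.5 mL/kg) of heparinized vehicle, then two reference doses of 0.1 nmol/kg, then two test doses; one matches the reference diastolic pressure rise. Relative duration = reference decay rate / test decay rate; mean ± SEM.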

Experiment [12] deals with Rattus norvegicus. The experiment is described as follows: Vasoconstriction in Wistar rat assessed as assessed as decay in vasopressive duration of action at 60 nmol/kg, iv bolus measured over 10 sec interval. The experiment is classed as functional. The procedure, abridged: as §2

Numbered stars: 1 amine (or outer) side, 2 acyl side, 3 side chain; on linkers, the order of the positions; unused ones are H or OH. Bridge positions count the residues as written; N and C are the ends. Square brackets hold non-standard residues; d marks the D form. Peptide text beside a SMILES is read from it. Orn(iPr) = CC(C)NCCC[C@H](N)C(=O)O; X1 = CCNCCC[C@H](N[*:1])C(=O)[*:2]; 2Thi = N[C@@H](Cc1cccs1)C(=O)O; Cha = N[C@@H](CC1CCCCC1)C(=O)O

Chain of Vasopressin V1a/V2 (Homo sapiens) (P30518 whole entry, looked up): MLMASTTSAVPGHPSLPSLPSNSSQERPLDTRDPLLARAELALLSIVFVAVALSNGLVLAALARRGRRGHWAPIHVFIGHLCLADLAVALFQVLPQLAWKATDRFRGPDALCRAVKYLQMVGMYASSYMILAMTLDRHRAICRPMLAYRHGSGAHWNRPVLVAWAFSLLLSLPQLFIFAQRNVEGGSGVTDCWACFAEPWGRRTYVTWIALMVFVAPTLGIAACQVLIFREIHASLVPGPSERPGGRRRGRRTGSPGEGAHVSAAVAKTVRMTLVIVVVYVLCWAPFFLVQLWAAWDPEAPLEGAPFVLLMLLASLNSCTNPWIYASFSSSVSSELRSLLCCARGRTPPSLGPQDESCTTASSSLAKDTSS
Chain of Vasopressin V1a/V2 (Homo sapiens) (P37288 whole entry, looked up): as the sequence (P37288 whole entry, looked up) above
T4 sequence (P30518 whole entry): as the sequence (P30518 whole entry, looked up) above
Chain of Vasopressin V1a receptor (Rattus norvegicus, UniProt P30560) (P30560 whole entry): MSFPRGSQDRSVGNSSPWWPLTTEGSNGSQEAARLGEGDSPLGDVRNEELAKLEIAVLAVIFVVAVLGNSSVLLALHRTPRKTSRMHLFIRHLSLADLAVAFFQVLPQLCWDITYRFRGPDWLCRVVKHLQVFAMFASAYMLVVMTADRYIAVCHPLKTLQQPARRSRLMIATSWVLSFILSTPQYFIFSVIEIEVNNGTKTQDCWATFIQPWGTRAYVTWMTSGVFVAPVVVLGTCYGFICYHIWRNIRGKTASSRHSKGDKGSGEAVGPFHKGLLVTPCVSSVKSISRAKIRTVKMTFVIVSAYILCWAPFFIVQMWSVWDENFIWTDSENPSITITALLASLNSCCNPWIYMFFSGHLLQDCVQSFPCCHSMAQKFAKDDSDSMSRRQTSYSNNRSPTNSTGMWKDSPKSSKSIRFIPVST

For the compound `CC[C@H](C)[C@@H]1NC(=O)[C@H](Cc2ccccc2)NC(=O)[C@@H](N)CSSC[C@@H](C(=O)N2CCC[C@H]2C(=O)N[C@@H](CCCNC(C)C)C(=O)NCC(N)=O)NC(=O)[C@H](CC(N)=O)NC(=O)[C@H](CCC(N)=O)NC1=O` (H-CFIQNCP[Orn(iPr)]G-NH2; disulfide 1-6), the Efficacy on Vasopressin V1a receptor [1] and on Vasopressin V2 receptor [8] was less than 70% in each case. Further, the Ratio EC50 in experiment [2] stood at 760; in the experiment listed under Homo sapiens [4], 110; in the experiment listed under Homo sapiens [6], 86. Also, the EC50 on Vasopressin V1b receptor was 44 nM; at Vasopressin V1a receptor [3], 0.38 nM; on Oxytocin receptor (read-out: EC50), 33 nM; at Vasopressin V2 receptor [7] it was 290 nM; on Vasopressin V1a receptor [9], 0.13 nM. For the same compound, the Time in the experiment on Rattus norvegicus [5] is 2.3 min.

In the case of `CCNCCC[C@H](NC(=O)[C@@H]1CCCN1C(=O)[C@@H]1CSSC[C@H](N)C(=O)N[C@@H](Cc2ccccc2)C(=O)N[C@@H]([C@@H](C)CC)C(=O)N[C@@H](CCC(N)=O)C(=O)N[C@@H](CC(N)=O)C(=O)N1)C(=O)NCC(N)=O` (H-CFIQNCP[X1]G-NH2; disulfide 1-6), the Ratio EC50 in experiment [2] came out at 450; in the experiment listed under Homo sapiens [4], 56; in the experiment filed under Homo sapiens [6], 56. Further, the EC50 at Vasopressin V1b receptor is 32 nM; at Vasopressin V1a receptor [3], 0.57 nM; at Oxytocin receptor (read-out: EC50) it was 32 nM; on Vasopressin V2 receptor [7], 260 nM; at Vasopressin V1a receptor [9], 0.16 nM. The Time with Rattus norvegicus [5] is reported as 2.1 min. In addition, the Efficacy (at Vasopressin V2 receptor [8]; in experiment [10]) was less than 70% throughout.

Take `CC[C@H](C)[C@@H]1NC(=O)[C@H](Cc2cccs2)NC(=O)[C@@H](N)CSSC[C@@H](C(=O)N2CCC[C@H]2C(=O)N[C@@H](CCCNC(C)C)C(=O)NCC(N)=O)NC(=O)[C@H](CC(N)=O)NC(=O)[C@H](CCC(N)=O)NC1=O` (H-C[2Thi]IQNCP[Orn(iPr)]G-NH2; disulfide 1-6): the results for the Ratio EC50 (in experiment [2]; in the experiment listed under Homo sapiens [4]; in the experiment filed under Homo sapiens [6]) were 560, 530 and 150, respectively. The EC50 was determined as 370 nM at Vasopressin V1b receptor; 0.69 nM on Vasopressin V1a receptor [3]; 110 nM at Oxytocin receptor (read-out: EC50); 390 nM at Vasopressin V2 receptor [7]; 0.32 nM at Vasopressin V1a receptor [9]. In addition, in the experiment with Rattus norvegicus [11], the Time is 2.7 unitless ratio. For the same compound, the Efficacy at Vasopressin V2 receptor [8] is less than 70%.

On to `CC[C@H](C)[C@@H]1NC(=O)[C@H](CC2CCCCC2)NC(=O)[C@@H](N)CSSC[C@@H](C(=O)N2CCC[C@H]2C(=O)N[C@@H](CCCNC(C)C)C(=O)NCC(N)=O)NC(=O)[C@H](CC(N)=O)NC(=O)[C@H](CC(N)=O)NC1=O` (H-C[Cha]INNCP[Orn(iPr)]G-NH2; disulfide 1-6), for which the Ratio EC50 in [2] is 690; in the experiment filed under Homo sapiens [4], 78; in the experiment listed under Homo sapiens [6], more than 7100. In addition, the EC50 at Vasopressin V1b receptor is 110 nM; at Vasopressin V1a receptor [3] it was 1.4 nM; at Oxytocin receptor (cho-k1, read-out: EC50), more than 10000 nM; on Oxytocin receptor (read-out: pEC50 (converted)), more than 10000 nM; at Vasopressin V2 receptor [7] it was 970 nM; on Vasopressin V1a receptor [9] it was 57 nM. The Time with Rattus norvegicus [12] was 4.1 unitless ratio.
